Our source for the CHI, IC50 and solubility values is ChEMBL document CHEMBL1152800, “Aza-analogue dibenzepinone scaffolds as p38 mitogen-activated protein kinase inhibitors: design, synthesis, and biological data of inhibitors with improved physicochemical properties” (J Med Chem, 2009).

Molecules are shown by their SMILES. Converted amounts (≈) assume the structure as drawn.

Series [1] is described as follows: Lipophilicity, CHI in methanol by fast-gradient HPLC. It counts as physicochemical. The gist of the method: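 Chromatographic hydrophobicity index measured by fast-gradient reversed-phase HPLC with methanol as organic modifier. The index is calculated from the compound's retention time. It approximates the volume percentage of methanol needed for equal distribution of the compound between mobile and stationary phases.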

Series [2] has as its target Mitogen-activated protein kinase 14 (Homo sapiens, UniProt Q16539). Kind of series: Inhibition of p38alpha MAPK by cell-free enzyme immunosorbent assay.
A short description of series [3]: Aqueous solubility in HCl/H2O at pH 1. The class given is physicochemical.

Sequence of Mitogen-activated protein kinase 14 (Q16539 whole entry): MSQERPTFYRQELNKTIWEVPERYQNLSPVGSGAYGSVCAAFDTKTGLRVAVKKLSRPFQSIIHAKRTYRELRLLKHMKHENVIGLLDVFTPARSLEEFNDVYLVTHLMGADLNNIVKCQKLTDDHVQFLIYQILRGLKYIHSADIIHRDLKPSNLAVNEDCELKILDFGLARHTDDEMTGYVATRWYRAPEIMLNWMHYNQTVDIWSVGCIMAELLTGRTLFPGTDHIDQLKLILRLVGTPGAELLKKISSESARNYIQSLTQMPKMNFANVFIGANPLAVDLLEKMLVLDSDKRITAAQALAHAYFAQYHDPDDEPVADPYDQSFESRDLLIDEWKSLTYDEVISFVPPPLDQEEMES

Take `Nc1ccccc1Nc1ccc2c(c1)OCc1ncccc1C2=O`: the CHI in series [1] came out at 69%. For the same molecule, the IC50 (usually the concentration needed to halve the response being measured) in series [2] was determined as 2680 nM.

With `Nc1cc(F)ccc1Nc1ccc2c(c1)CCc1ccccc1C2=O`, the CHI in series [1] was 82.8%. For the same molecule, in series [2], 130 nM corresponded to half-maximal inhibition (IC50).

In turn, `Nc1cc(F)ccc1Nc1ccc2c(c1)CCc1ncccc1C2=O` showed a CHI in series [1] of 72.9%. This molecule also showed an IC50 in series [2] of 1190 nM.

With `O=C1c2ccc(Nc3ccc(F)cc3F)cc2OCc2ncccc21`, the CHI in series [1] is on record as 83.2%. In series [2], the 50% inhibitory concentration (IC50) was 180 nM.

As for `Nc1ccccc1Nc1ccc2c(c1)CCc1ccccc1C2=O`, in series [3], the solubility (in general, the dissolved amount per volume that the medium holds) is less than 10 µg/mL. Moreover, in series [1], the CHI is listed as 82.6%.

As for `O=c1c2ccc(Nc3ccc(F)cc3F)cc2ccc2ncccc12`, in series [1], the CHI amounted to 82.9%. In series [2], this molecule returned a 50% inhibitory concentration (IC50) of 330 nM.

`Nc1ccccc1Nc1ccc2c(=O)c3cnccc3ccc2c1` returned a CHI in series [1] of 71.4%. In series [2], it took 1950 nM to reach half-maximal inhibition (IC50).

On to `O=C1c2ccccc2CCc2cc(Nc3ccc(F)cc3F)ccc21`, for which, in series [3], the solubility was less than 10 µg/mL. The molecule also gave a CHI in series [1] of 88.1%. Further, in series [2], inhibition was half-maximal at 130 nM (IC50).

`O=c1c2ccccc2ccc2cc(Nc3ccc(F)cc3F)ccc12`: the CHI in series [1] is 88.7%. The molecule also had an IC50 in series [2] of 2530 nM.

With `O=C1c2ccc(Nc3ccc(F)cc3F)cc2CCc2ncccc21`, the concentration in solution in series [3] (solubility) came to 486 µg/mL (≈ 1440 µM). The molecule also returned a CHI in series [1] of 81.2%. The molecule also came in with a 50% inhibitory concentration (IC50) in series [2] of 240 nM.

`Nc1ccccc1Nc1ccc2c(c1)CCc1cccnc1C2=O` returned a CHI in series [1] of 65.8%. Half-maximal inhibition in series [2] (IC50) required 440 nM.

Take `Nc1ccccc1Nc1ccc2c(=O)c3cccnc3ccc2c1`: the CHI in series [1] stood at 73.4%. The molecule also displayed an IC50 in series [2] of 1080 nM.

In turn, `Nc1ccccc1Nc1ccc2c(c1)OCc1ccccc1C2=O` registered a CHI in series [1] of 75.2%.

In series [3], `Nc1ccccc1Nc1ccc2c(c1)CCc1ncccc1C2=O` yielded a solubility of 1200 µg/mL (≈ 3800 µM). For the same molecule, the CHI in series [1] is given as 73.9%. Besides, the IC50 in series [2] was 310 nM.

`Nc1cc(F)ccc1Nc1ccc2c(c1)OCc1ccccc1C2=O`: in series [2], the IC50 was 40 nM.

`Nc1cc(F)ccc1Nc1ccc2c(c1)OCc1ncccc1C2=O` had a CHI in series [1] of 70.9%. This molecule registered a half-inhibitory concentration (IC50) in series [2] of 2730 nM.
